# EP2 modulator – modulators of human EP2 prostaglandin E2 receptor. EP2-expressing cells, cAMP HTRF FRET, PGE2 co-stimulation. induction, % at 25 µM. 260,000 tested, 0.83% active. AID 940;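 active = compounds whose cAMP rise, as percent of the full-agonist control response, exceeds 60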;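 note: rat C6 glioma line stably carrying human EP2 under a CMV promoter; the protocol text gives 20 µM as final concentration; 100% = response of wells given 1 µM PGE2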
# Target sequence (P43116 whole entry, looked up): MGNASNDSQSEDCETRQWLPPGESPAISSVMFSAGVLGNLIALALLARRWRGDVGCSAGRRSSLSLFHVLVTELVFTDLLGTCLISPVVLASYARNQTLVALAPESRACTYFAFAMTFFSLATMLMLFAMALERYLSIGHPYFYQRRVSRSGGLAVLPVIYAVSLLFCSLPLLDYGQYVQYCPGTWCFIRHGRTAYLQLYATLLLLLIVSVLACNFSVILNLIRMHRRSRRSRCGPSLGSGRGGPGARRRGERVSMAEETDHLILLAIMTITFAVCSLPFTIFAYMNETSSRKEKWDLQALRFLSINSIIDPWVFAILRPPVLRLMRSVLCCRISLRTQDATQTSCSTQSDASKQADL
# NPY Y2 blocker – NPY-Y2 (human) receptor antagonism | AID 793 | NPY-Y2 expressing cells, antagonist mode | 140,000 tested, 0.99% active | inhibition, % at 2.7 µM; in the data active = inhibition above about 17%;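 note: 0% = vehicle with agonist challenge and 100% = reference antagonist with challenge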
# Target sequence (P49146 whole entry, looked up): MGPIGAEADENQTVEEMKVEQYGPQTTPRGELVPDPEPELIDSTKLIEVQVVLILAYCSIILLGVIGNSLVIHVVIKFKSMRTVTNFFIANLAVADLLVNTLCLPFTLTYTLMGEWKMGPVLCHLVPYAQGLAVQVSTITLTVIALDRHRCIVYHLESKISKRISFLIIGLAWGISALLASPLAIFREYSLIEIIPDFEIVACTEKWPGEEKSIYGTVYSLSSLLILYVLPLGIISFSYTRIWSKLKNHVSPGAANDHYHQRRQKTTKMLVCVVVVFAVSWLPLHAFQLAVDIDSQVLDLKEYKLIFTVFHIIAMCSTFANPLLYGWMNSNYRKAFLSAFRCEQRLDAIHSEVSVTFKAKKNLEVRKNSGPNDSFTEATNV
# NPY1 pot ag – potentiators or agonists of human neuropeptide Y receptor Y1. NPY-Y1 expressing cells, potentiator/agonist activation. 220,000 tested, 0.37% active. P25929. activation, % at 3.6 µM. AID 1304; in the data active = activation above about 33%, passing the limit was not always enough;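 note: cells stimulated with NPY at EC10 then isoproterenol at EC100; 0% = low agonist plus stimulus and 100% = saturating agonist plus stimulus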
# EP2 antag – blocks the human prostaglandin E2 receptor EP2 | P43116 | C6 glioma cells expressing human EP2, cAMP TR-FRET; cells stimulated with saturating PGE2 | inhibition, % at 25 µM | 260,000 tested, 0.52% active | AID 1422;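 active = percent inhibition above 40 after rounding to a whole number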;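 note: rat C6 glioma host cells with rolipram phosphodiesterase inhibitor present; the protocol text gives 20 µM as final concentration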
# NPY-Y2 PAM-ag – potentiators or agonists of human neuropeptide Y receptor Y2; P49146; cells expressing NPY-Y2, potentiator/agonist read-out; activation, % at 3.6 µM; 220,000 tested, 0.45% active; in the data active = activation above about 27%;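 note: cells stimulated with NPY near EC25 plus isoproterenol at EC100; 0% = vehicle plus submaximal agonist and 100% = vehicle plus saturating agonist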
# NPY Y1 blocker – antagonists of human neuropeptide Y receptor Y1; HEK293-CNG Y1 cells, membrane potential fluorescence; NPY at EC95, then isoproterenol; inhibition, % at 3.6 µM; 200,000 tested, 1% active;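 active = inhibition above the campaign mean inhibition of all tested compounds plus 3 SD, cut at about 20% in these data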;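 note: 0% = DMSO wells given NPY plus isoproterenol and 100% = isoproterenol alone without NPY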
#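 Material: HEK293 Y1/CNG channel cell line; also added: NPY (25 nM), isoproterenol (1 µM), Ro 20-1724 (25 µM); doses: one concentration, 3.6 µM, in 0.4% DMSO; schedule: compound incubation 1 h at room temperature, readout 45 min post-stimulation; technique: membrane potential fluorescence; measure: fluorescence ratio normalized to % inhibition between controls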
# Starred values were filed as active, the others as inactive; · = not tested or not shown; ! = a repeat was not active. An excerpt weighted towards active compounds, which were near 2.8% of everything screened.
SMILES,EP2 modulator,NPY Y2 blocker,NPY1 pot ag,EP2 antag,NPY-Y2 PAM-ag,NPY Y1 blocker
CN(Cc1ccccc1)C(=O)c1oc(=O)c2ccccc2c1-c1ccccc1,48.2,22.8*,-1.8,18.2,-9.7,31.3*
Cc1cc2c(o1)c1cnn(CC(=O)N(Cc3cccnc3)C3CC3)c(=O)c1n2C(C)C,-30.5,·,·,4.8,·,·
Cc1ccc(-c2[nH]nc(N)c2N=Nc2cccc(Cl)c2C)cc1,27.3,-2.6,46.2*,2.5,17.1,-1.3
C/C(Cl)=C/Cn1c(NC2CCCCC2)nc2c1c(=O)n(C)c(=O)n2C,50.8,·,·,12.9,·,·
CSc1nc(Cl)c(Cc2ccc(OC(C)C)cc2)c(N(C)C)n1,31.3,30.0*,-28.7,9.4,-6.8,48.8*
Cc1ccc(Cn2c(-c3nonc3N)nc3ccccc32)cc1,43.5,20.8*,-41.2,9.3,-8.1,23.4*
OC(CNCCc1ccc(C(F)(F)F)cc1)COc1cccc2ccccc12 (stereo not drawn),-69.0,6.0,60.5*,8.0,46.3*,-8.2
CCOC(=O)c1c(NC(=O)CSc2nnc(C)s2)sc2c1CCCCC2,43.0,19.5*,-22.5,6.0,-16.5,39.2*
O=C(CNC(=O)c1ccco1)OCc1ccc(Cl)cc1Cl,-7.5,·,·,6.2,·,·
CN(C)Cc1ccc(-c2cc3onc(-c4ccccc4)c3c(=O)n2C)cc1,-13.8,·,·,44.2*,·,·
CSc1nc(N2CCCC2)c2c(c1C#N)CC(C)(C)OC2,-0.2,0.2,-12.7,5.9,-8.4,2.1
CC(=O)Nc1ccc(NC(=O)COC(=O)C2(c3ccc(Cl)cc3)CCCC2)cc1,-64.0,-2.6,5.5,9.7,6.6,-3.3
COc1ccccc1NC(=O)Cn1c(C)nc2ccc(NC(=O)C3CCCCC3)cc2c1=O,-15.8,·,·,9.7,·,·
COc1ccc(CNCC(O)COc2cccc3c2OC(C)(C)C3)cc1 (stereo not drawn),-22.6,·,106.2*,7.4,95.1*,-8.5
O=C(NCCc1nc(-c2cccnc2)n[nH]1)C1(c2ccc(Cl)cc2)CC1,-60.0,·,·,6.8,·,·
COc1ccc(OCC(=O)Nc2ccc(N3CCN(S(C)(=O)=O)CC3)cc2)cc1,-9.8,·,·,8.7,·,·
Cc1cc(OC2CCCCC2)nc(NCc2ccccc2)n1,66.0*,·,-11.2,6.8,-11.2,·
CCC(C)NC(=O)CCC(=O)Nc1ccc2nc(N3CCOCC3)cc(C)c2c1 (stereo not drawn),-9.8,4.9,84.0*,11.9,93.2*,-19.4
C(=N\N1CCN(C2c3ccccc3-c3ccccc32)CC1)/c1ccncc1,61.1*,7.7,-16.6,9.4,3.9,6.0
Cc1ccc(-c2cnc3n2CCCCC3)cc1,-8.6,·,-4.5,3.7,-2.7,-0.8
COc1ccc2sc(N(CCN(C)C)C(=O)/C=C/c3cccs3)nc2c1,32.2,·,41.6*,8.6,41.3*,8.5
COc1ccc(-c2n[nH]c(=S)n2C2CCCCC2)cc1,4.4,8.7,9.1,-1.0,1.5,3.7
Cn1c(-c2ccc(F)cc2)cnc1NCc1cc2c(cc1[N+](=O)[O-])OCO2,-25.4,6.4,0.4,15.2,8.8,7.0
Cc1ccc2n1CCN(C(=O)c1cc3c([nH]c1=O)CCCCC3)C2C(C)C (stereo not drawn),-36.2,·,·,4.6,·,·
CCCSC1=N/C(=C/c2ccsc2)C(=O)N1c1ccccc1,63.4*,1.5,5.6,9.1,16.6,4.6
SMILES,EP2 modulator,NPY Y2 blocker,NPY1 pot ag,EP2 antag,NPY-Y2 PAM-ag,NPY Y1 blocker
COc1ccc(OC)c(C(c2nnnn2CCc2ccc(OC)c(OC)c2)N2CCN(C)CC2)c1 (stereo not drawn),-5.0,·,·,8.0,·,·
O=C(Nc1ccccc1Cl)Nc1cccnc1Cl,2.9,·,3.9,4.8,-1.0,-1.5
CC1CCN(c2nc3c(c(=O)[nH]2)CCN(Cc2ccc(N4CCCC4)c(F)c2)C3)CC1,-39.9,·,·,3.7,·,·
CCOC(=O)CSc1ccc(-c2nc3ccccc3[nH]2)cn1,-49.4,1.4,5.6,42.3*!,23.1,0.6
Cc1nc(CSc2nc3[nH]ncc3c(=O)n2-c2ccccc2)cs1,13.8,4.8,-4.3,10.0,-11.3,2.5
Nc1nc(N)nc(-c2ccccc2-c2nc(N)nc(N)n2)n1,-20.0,·,16.2,2.1,4.4,·
N#C/C(=N\Nc1cccc([N+](=O)[O-])c1)C(=O)c1ccc(Br)cc1,-18.1,·,-3.1,10.6,12.2,5.4
O=C(CSc1nc2ccccc2s1)c1sc2sc3ccccc3[n+]2c1O,-4.0,·,·,65.6*,·,·
COc1ccc(N2C(=O)C(Cl)=C(Oc3cccc(OC)c3)C2=O)cc1,-51.9,·,-2.7,100.4*,5.5,2.4
c1ccc(Nc2c3c(nc4ccccc24)CCC3)cc1,-11.4,·,-41.3,0.5,-37.0,20.4*
CCOC(=O)c1cccc(NC(=O)CN2CCC(c3nc4ccc(Cl)cc4[nH]3)CC2)c1,-25.6,·,·,10.6,·,·
Cn1ccnc1C1(O)COC2(CCN(C(=O)c3ccc(OC4CSC4)cc3)CC2)C1 (stereo not drawn),-16.9,·,·,·,·,·
O=C(NCCn1nc(-c2cccs2)ccc1=O)C1CCCC1,-17.4,·,·,·,·,·
COc1cc(/C=C2/C(=O)c3cccc([N+](=O)[O-])c3C2=O)c(Br)cc1O,-96.2,0.9,8.3,49.2*,7.2,1.9
Cc1cc(C)cc(N(C(=O)c2ccc(Br)o2)C2C=CS(=O)(=O)C2)c1 (stereo not drawn),18.5,·,-9.9,4.0,-15.9,0.9
Nc1ccc(N(CCO)CCO)cc1,20.7,·,-6.1,11.6,-11.8,-1.9
COc1ccc(OCCCC(=O)Nc2cccc(C(C)=O)c2)cc1,-6.3,2.8,-16.1,51.3*,1.8,5.4
CCOc1cc(C)nc(NCc2ccccc2)n1,63.3*,2.4,0.9,3.1,0.3,7.3
Cc1cc(C)c2cc(CN(Cc3cccs3)Cc3nnnn3CCc3ccccc3)c(=O)[nH]c2c1,63.2*,·,·,10.0,·,·
Cn1cc(Br)c(C(=O)Nc2sc3c(c2C(N)=O)CCC3)n1,-26.2,1.2,-11.8,39.9*,13.9,-8.0
CS(=O)(=O)N1CCN(c2ccccc2NC(=S)NC(=O)c2cccs2)CC1,1.4,·,2.3,4.0,-12.7,-4.4
COc1ccc(-c2noc(C(=O)NCc3ccc(F)cc3)n2)cc1OC,-72.6,·,-30.4,7.4,-13.6,10.0
C=CCn1c(SCc2cc(C(C)=O)ccc2OCC)nc2ccccc2c1=O,35.4,25.1*,-40.7,6.2,-13.2,26.8*
O=C(OCN1C(=O)c2ccccc2C1=O)c1ccc2c(=O)n3c(nc2c1)CCC3,·,-0.4,15.3,·,2.0,-5.5
CC(C)CC(C(=O)NC1CCCCC1)N(Cc1cccs1)C(=O)c1snc(C(N)=O)c1N (stereo not drawn),-69.1,·,4.8,7.2,-5.8,7.8
CCc1ccc(-c2nc(CSCC(=O)NCc3ccco3)c(C)o2)cc1,1.7,·,-2.7,7.4,-7.7,21.1*
Cc1cc(=S)c2cc(Br)ccc2[nH]1,66.2*,·,·,21.4,·,·
CCC(c1nnnn1CCc1ccccc1)N(Cc1ccco1)Cc1cc2c(C)ccc(C)c2[nH]c1=O (stereo not drawn),40.3,8.3,-9.6,7.6,-18.9,7.4

# Compound activity as filed in PubChem BioAssay.
